Test results as given in PubChem BioAssay AID623869 (Vanderbilt High Throughput Screening Facility, 2012).
The whole screen tested about 2,100 compounds, of which about 75 (4%) were called active. The sample holds actives, similar compounds and a random draw of the others, so the mix is not that of the screen.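 The calls were made as follows: active = calcium fluorescence trace judged by eye to show a response, as agonist, enhancer of the glutamate response, or inhibitor; inactive = trace judged by eye to show no response.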

What follows are molecules tested against Metabotropic glutamate receptor 8 (Rattus norvegicus) (UniProt P70579) (assay: mGlu8-mediated intracellular calcium response modulators – cell-based, HEK293 rmGlu8, Gqi9 chimera, Fluo-4 calcium, counter-screen for GIRK activator project, confirmation (AID 623869)). Settings: HEK293 rmGlu8/Gqi9 calcium flux, Fluo-4 fluorescence; glutamate at EC20 added after compound.
Summary of the method: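 system = HEK-293 cells stably expressing rat mGlu8, plus transient chimeric Gqi9 | measured by = Fluo-4 calcium fluorescence, 1 Hz | timing = compound pre-exposure 4 min, post-glutamate read 2 min | measure = F/F0 fluorescence traces judged visually for each well | medium = HEPES-buffered HBSS at pH 7.4 | doses = single compound addition from 20 µM solution, 0.2% DMSO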

Chain of Metabotropic glutamate receptor 8 (Rattus norvegicus) (P70579 whole entry, looked up): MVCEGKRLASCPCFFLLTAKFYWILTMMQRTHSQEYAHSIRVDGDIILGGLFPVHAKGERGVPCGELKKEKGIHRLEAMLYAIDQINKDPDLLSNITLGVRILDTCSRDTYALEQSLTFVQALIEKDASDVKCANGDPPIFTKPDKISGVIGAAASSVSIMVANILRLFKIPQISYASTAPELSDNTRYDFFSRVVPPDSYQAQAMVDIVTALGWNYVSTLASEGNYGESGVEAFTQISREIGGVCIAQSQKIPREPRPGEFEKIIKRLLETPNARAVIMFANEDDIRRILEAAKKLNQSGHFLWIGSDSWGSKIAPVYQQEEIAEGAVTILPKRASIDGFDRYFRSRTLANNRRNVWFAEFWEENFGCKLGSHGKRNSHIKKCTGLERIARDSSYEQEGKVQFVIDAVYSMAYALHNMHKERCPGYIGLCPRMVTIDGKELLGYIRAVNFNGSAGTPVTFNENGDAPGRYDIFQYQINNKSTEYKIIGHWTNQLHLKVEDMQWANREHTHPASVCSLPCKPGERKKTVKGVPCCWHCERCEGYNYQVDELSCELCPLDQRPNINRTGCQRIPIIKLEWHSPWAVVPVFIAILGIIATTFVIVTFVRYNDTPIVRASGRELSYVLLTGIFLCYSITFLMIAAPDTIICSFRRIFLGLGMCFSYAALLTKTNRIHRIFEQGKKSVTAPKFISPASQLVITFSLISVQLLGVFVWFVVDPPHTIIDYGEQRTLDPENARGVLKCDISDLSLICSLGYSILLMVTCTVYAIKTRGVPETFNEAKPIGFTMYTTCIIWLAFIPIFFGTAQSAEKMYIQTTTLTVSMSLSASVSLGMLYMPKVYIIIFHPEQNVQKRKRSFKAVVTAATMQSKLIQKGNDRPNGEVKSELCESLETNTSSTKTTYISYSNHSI

| SMILES | outcome |
| --- | --- |
| O=C(NC(=S)Nc1ccc(N2CCCCC2)cc1)c1ccco1 | inactive; 0 |
| Cc1oc(-c2ccccc2)nc1CS(=O)CC(=O)O (centres undefined) | inactive; 0 |
| CCC(C)n1c(=S)[nH]c2c(sc3ccc([N+](=O)[O-])cc32)c1=O (centres undefined) | inactive; 4 |
| CC(C)COn1c(=S)[nH]c2ccccc2c1=O | inactive; 0 |
| O=C1OC2(CCCCC2)OC(=O)C1=CNc1nc2ccccc2s1 | inactive; 0 |
| FC(F)(F)c1cccc(NC(=S)NCc2ccccc2)c1 | inactive; 4 |
| C=CCn1c(=S)[nH]c2sc3c(c2c1=O)CCC3 | inactive; 0 |
| CC(C)Sc1nc2c(c(=O)[nH]1)C(c1cccs1)C1=C(CC(C)(C)CC1=O)N2 (centres undefined) | inactive; 0 |
| O=C(COc1ccccc1)NC(=S)N1CCc2ccccc21 | inactive; 0 |
| O=C(COc1ccccc1)NNC(=S)NC(=O)c1ccc(Cl)cc1Cl | active; 1 |
| Fc1cccc2sc(Nc3nnc(-c4ccco4)o3)nc12 | inactive; 0 |
| COc1ccccc1/C=C/C(=O)NC(=S)N(C)C1CCCCC1 | inactive; 0 |
| C=CCn1c(=S)[nH]c2ccccc2c1=O | inactive; 0 |
| CCN(c1ccccc1)S(=O)(=O)c1ccc(NC(=S)NC(=O)c2ccc(Br)o2)cc1 | inactive; 0 |
| Cc1ccc(C(=O)NC(=S)Nc2ccccc2C(F)(F)F)cc1 | inactive; 0 |
| O=c1c2ccc(Cl)cc2nc(-c2cccc(C(F)(F)F)c2)n1O | inactive; 3 |
| COC(=O)c1ccccc1NC(=S)NC(=O)COc1ccc(C)cc1 | inactive; 0 |
| O=c1c2cc(Cl)ccc2[nH]c(=S)n1Cc1ccco1 | inactive; 0 |
| COc1cc(/C=C2\SC(=S)NC2=O)ccc1OS(=O)(=O)c1ccccc1 | active; 2 |
| CC(c1ccc(Cl)cc1)n1c(-c2ccc3ccccc3n2)n[nH]c1=S (centres undefined) | inactive; 0 |
| CCOC(=O)c1sc(NC(=S)NC(=O)c2ccco2)nc1C | inactive; 0 |
| COC(=O)c1onc(C(=O)c2ccccc2)c1C(=O)OC | inactive; 0 |

| SMILES | outcome |
| --- | --- |
| C=CCNC(=S)Nc1sc2c(c1C(=O)OCC)CC(C)(CC)OC2 (centres undefined) | inactive; 0 |
| COC(=O)c1ccccc1NC(=S)NC(=O)COc1ccccc1 | inactive; 0 |
| O=C(NC(=S)Nc1ccccc1Cl)c1csnn1 | inactive; 0 |
| O=C(NC(NC(=S)Nc1ccc(Cl)cc1Cl)C(Cl)(Cl)Cl)c1cccc([N+](=O)[O-])c1 (centres undefined) | inactive; 4 |
| Cc1ccc(NC(=O)CSC(N)=O)cc1Cl | inactive; 0 |
| S=c1[nH]cnc2scc(-c3ccccc3)c12 | inactive; 0 |
| CCOC(=O)c1ccccc1NC(=O)CSc1nnc(Cc2cccn2C)n1-c1ccc(C)cc1 | inactive; 0 |
| C=C(C)CNC(=S)Nc1nc2c(cc1C(=O)OCC)CCCC2 | inactive; 0 |
| CCOC(=O)c1c(NC(=S)NC)sc2c1CC(C)(C)SC2 | inactive; 0 |
| COc1ccccc1C(=O)NC(=S)NNC(=O)c1sc2ccccc2c1Cl | inactive; 3 |
| Fc1ccc(/C=N/n2c(-c3cccs3)n[nH]c2=S)cc1 | inactive; 0 |
| O=C(NC(=S)N1CCCc2ccccc21)c1ccc(Cl)cc1 | inactive; 0 |
| Cc1ccc(C)c(NC(=S)NNC(=O)c2csc3c2CCCC3)c1 | inactive; 0 |
| Cc1cc(NC(=O)CSc2nc3ccccc3c(=O)n2Cc2ccccc2)no1 | inactive; 0 |
| COc1ccc(N2CCCn3c2nc2c3c(=O)n(Cc3ccccc3F)c(=O)n2C)c(OC)c1 | inactive; 0 |
| C/C(=N/NC(=O)c1cc(Cl)ccc1O)C12CC3CC(CC(C3)C1)C2 | active; 1 |
| O=C1CN(C(=O)CSc2nc3cc(Cl)ccc3c(=O)n2Cc2ccccc2)c2ccccc2N1 | inactive; 0 |
| CCOC(=O)c1ccc(NC(=S)NC(=O)COc2ccccc2)cc1 | inactive; 0 |
| CCOC(=O)c1c(NS(=O)(=O)c2ccc(Br)cc2)sc2c1CCC2 | inactive; 0 |
| COc1cccc(-n2c(SCC(=O)NCCC3=CCCCC3)nc3n[nH]c(C)c3c2=N)c1 | inactive; 0 |
| CCCOC(=S)NC(=O)c1sc2ccccc2c1Cl | inactive; 0 |
| CN(C(=O)CSC1=Nc2ccccc2C2=NC(c3ccccc3)C(=O)N12)C1CCCCC1 (centres undefined) | inactive; 0 |

| SMILES | outcome |
| --- | --- |
| Cc1ccccc1OCC(=O)NNC(=S)NC(=O)c1ccco1 | active; 1 |
| COCCNC(=O)CCCCCn1c(=S)[nH]c2ccccc2c1=O | inactive; 0 |
| O=C1CC(C(F)(F)C(F)(F)C(F)(F)F)=Nc2ccccc2N1 | inactive; 0 |
| O=C(NC(=S)Nc1ccccc1)c1csnn1 | inactive; 0 |
| O=C(NC(=S)NNC(=O)c1cccs1)c1ccc(Br)o1 | active; 1 |
| Brc1ccccc1-c1nnc2sc(-c3ccc4c(c3)OCCO4)nn12 | inactive; 0 |
| Cc1ccccc1C(=O)NC(=S)NCCc1ccccc1 | active; -1 |
| CCC1CCCCN1C(=S)NC(=O)c1ccc([N+](=O)[O-])cc1 (centres undefined) | inactive; 0 |
| COc1ccc(N2CCN(c3nc4c(c(=O)n(C)c(=O)n4C)n3Cc3ccccc3)CC2)cc1 | inactive; 0 |
| COc1cc(NC(=O)C(=O)NNC(=O)C2CCCCC2)c(OC)cc1Cl | inactive; 0 |
| COC(=O)c1sc(NC(=S)NC(=O)c2ccccc2Cl)nc1C | inactive; 0 |
| Cc1cc(NC(=O)c2c(F)cccc2Cl)n(-c2nc3ccccc3[nH]2)n1 | inactive; 0 |
| Cc1ccc(/C=N/n2c(-c3cccs3)n[nH]c2=S)cc1 | inactive; 0 |
| CCOC(=O)c1c(NS(=O)(=O)Cc2ccccc2)sc2c1CCCC2 | inactive; 0 |
| O=C(NNc1nc2ccccc2nc1C(F)(F)F)c1ccccc1 | inactive; 0 |
| Cc1ccc(-c2cc(-c3n[nH]c(=S)o3)c3ccccc3n2)cc1 | inactive; 0 |
| Cc1ccc2nc(-c3ccc(O)cc3)c(Nc3ccc4c(c3)OCCO4)n2c1 | inactive; -1 |
| O=C1OCCC1Sc1nc2cc(Cl)ccc2n1Cc1ccccc1 (centres undefined) | active; 2 |
| CCOC(=S)NC(=O)c1sc2ccccc2c1Cl | inactive; 0 |
| Oc1c(C=NCc2ccncc2)sc2ccccc12 | active; 2 |
| O=C(NNC(=O)c1sccc1-n1cccc1)c1ccc(Cl)cc1 | inactive; 0 |
| COc1ccc(/C=C2\SC(=O)NC2=S)cc1OC | active; 2 |

| SMILES | outcome |
| --- | --- |
| FC(F)(F)c1cccc(NC(=S)NC2CCCC2)c1 | active; -1 |
| CC(=O)c1c(C)[nH]c(C(=O)CSc2ncnc3sc(-c4ccccc4)cc23)c1C | inactive; 0 |
| Cc1ccc(C)c(NC(=S)NNC(=O)c2csc(C(C)C)c2)c1 | inactive; 0 |
| CC(C)NC(=S)NC(=O)c1ccc(Cl)cc1Cl | inactive; 0 |
| Cc1ccccc1C(=O)NC(=S)Nc1ccc(Oc2ccc(Cl)cc2)cc1 | inactive; 4 |
| Cc1ccccc1C(=O)NNC(=S)NC(=O)c1ccccc1 | active; 1 |
| FC(F)(F)c1cnc(NNC(=S)Nc2ccc(Cl)cc2)c(Cl)c1 | inactive; 4 |
| CC(=O)c1cccc(NC(=S)NC(=O)c2cccc(C)c2)c1 | inactive; 0 |
| Cc1ccc(C(=O)NNc2nc3ccccc3nc2C(F)(F)F)cc1 | inactive; 0 |
| Cc1cccc(N=C2NC(=O)/C(=C/C=C/c3ccco3)S2)c1C | inactive; 0 |
| COc1ccccc1C(=O)N1c2ccccc2Sc2ccccc21 | inactive; 0 |
| O=S(=O)(Nc1ccccc1N1CCCCC1)c1ccc(Cl)s1 | inactive; 0 |
| FC(F)(F)c1cnc(NNC(=S)Nc2ccccc2Cl)c(Cl)c1 | active; 1 |
| COC(=O)CSC1=NS(=O)(=O)c2ccccc21 | active; -1 |
| Cc1ccc2c(Cl)cc(Cl)c(OCC(=O)NCc3ccco3)c2n1 | inactive; 0 |
| c1cc2c(cc1C1=Nn3c(nnc3C3CCCCC3)SC1)OCO2 | inactive; 0 |
| CCOC(=O)c1c(NC(=O)CSc2nnc(-c3ccncc3)n2Cc2ccco2)sc(C(C)=O)c1C | inactive; 0 |
| O=C(O)c1ccccc1C(=O)Nc1ccc(-c2csc(-c3ccccc3)n2)cc1 | active; 1 |
| CCOC(=O)c1ccc(NC(=S)NC2CCCC2)cc1 | inactive; 4 |
| Cc1onc(-c2ccccc2)c1C(=O)NC(=S)Nc1sc2c(c1C#N)CCCC2 | inactive; 0 |
| COc1cc(-c2nnc(CSc3nc4ccccc4s3)o2)cc(OC)c1OC | inactive; 0 |
| O=C(c1ccco1)N1CCN(c2ncnc3scc(-c4cccs4)c23)CC1 | active; 2 |

| SMILES | outcome |
| --- | --- |
| COc1ccc(-c2nnc3sc(C4CCCCC4)nn23)cc1OC | active; 2 |
| C=CCNC(=S)Nc1sc2c(c1C(=O)OCC)CC(C(C)C)OC2 (centres undefined) | inactive; 0 |
| CSc1ccccc1NC(=O)Nc1ccc(Cl)cc1 | inactive; 0 |
| CCCCN(CCCC)C(=S)NC(=O)C(C)(C)C | inactive; 0 |
| Cc1nc(SC2CCOC2=O)c2c(C)c(C)sc2n1 (centres undefined) | inactive; 0 |
| COc1ccc(C(=O)NNC(=S)NC(=O)c2ccco2)cc1 | inactive; 4 |
| C/C(=N\NC(=O)c1ccc(Cl)cc1)c1ccc(Br)s1 | inactive; 0 |
| CCc1ccc2c(c1)c(N=NC1=NC(=O)CS1)c(O)n2C | inactive; 0 |
| COc1ccccc1C(=O)NNC(=S)NC(=O)c1sc2ccccc2c1Cl | active; 1 |
| COc1ccc2nc(/N=C/c3c(C)[nH]n(-c4ccc(C)cc4)c3=O)sc2c1 | inactive; 0 |
| Cc1ccc2c(c1)NC(=O)CC(c1ccccc1)=N2 | active; 2 |
| COC(=O)c1c(NS(=O)(=O)c2cccs2)sc2c1CCCC2 | inactive; 0 |
| Cc1cc([N+](=O)[O-])ccc1-c1ccc(C2Nc3ccccc3C(=O)N2O)o1 (centres undefined) | active; 2 |
| O=C(Nc1nnc(-c2ccc3c(c2)CCCC3)o1)c1ccccc1 | inactive; 4 |
| O=C(N/N=C\c1ccc(Cl)s1)c1cccs1 | inactive; 0 |
| O=C(NC(=S)N1CCCc2ccccc21)c1ccc([N+](=O)[O-])cc1 | inactive; 0 |
| Cc1ccc(OCC(=O)NNC(=O)C(=O)NC(C)(C)C)cc1 | inactive; 0 |
| CCCCn1c(=S)[nH]c2c(oc3ccc(Cl)cc32)c1=O | inactive; 0 |
| O=C(Nc1nnc(-c2ccc(Cl)cc2)o1)c1nc2ccccc2s1 | inactive; 0 |
| C=CCNC(=S)Nc1nc2c(cc1C(=O)OCC)CCCC2 | active; 2 |
| O=C(c1ccco1)N1CCN(C(=O)c2cnn3c2NC(c2cccs2)CC3C(F)(F)F)CC1 (centres undefined) | inactive; 0 |
